SENP6 block: SENP6 protease inhibition | AID 2599 | Recombinant SENP6 catalytic domain, aminoluciferin luminescence | actives 1.8% (n = 330,000) | inhibition, % at 10 µM | Q9GZR1;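 active means inhibition above about 50% at the single tested dose, limit read from the data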;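 further: plate controls were DMSO wells with enzyme for no effect and DMSO wells lacking enzyme for full effect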
SENP1 inh: inhibitors of human SENP1 SUMO protease catalytic domain; Q9P0U3; recombinant SENP1 catalytic domain, CyPet-SUMO1-YPet FRET cleavage; actives 0.21% (n = 360,000); AID 624204; inhibition, % at 10 µM;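 active means inhibition at least 30% at 10 µM, raw YFP signal under a set limit, fluorescence ratio 0.5 to 1.5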;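 further: 0% = enzyme with DMSO and 100% = no enzyme wells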
Target sequence (Q9P0U3 419-644 limits assumed): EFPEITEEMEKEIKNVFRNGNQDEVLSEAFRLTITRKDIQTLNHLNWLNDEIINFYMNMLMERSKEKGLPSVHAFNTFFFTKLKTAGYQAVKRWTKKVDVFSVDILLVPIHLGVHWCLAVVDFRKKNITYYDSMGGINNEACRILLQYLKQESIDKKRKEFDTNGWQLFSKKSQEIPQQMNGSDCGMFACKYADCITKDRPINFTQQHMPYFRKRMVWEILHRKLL
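Test system: recombinant human SENP1 catalytic domain, His6-tagged / Medium: pH 8 Tris buffer with EDTA, NaCl, BME, BSA, NP40, catalase / Also added: SUMO1 FRET substrate flanked by Cypet and Ypet, 25 nM / Times: 50 min reaction at room temperature / Signal: FRET, CFP and YFP emission / Control set: no-enzyme low control and enzyme-plus-DMSO high control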
SENP8 block-1: inhibitors of human SENP8 protease; Q96LD8; recombinant SENP8, Nedd8 substrate fluorescence; inhibition, % at 20 µM; actives 0.64% (n = 360,000); AID 602440; in the data active means inhibition mostly above about 40%, no sharp cut-off; inactive means mostly below about 27%
Target sequence (Q96LD8 whole entry, looked up): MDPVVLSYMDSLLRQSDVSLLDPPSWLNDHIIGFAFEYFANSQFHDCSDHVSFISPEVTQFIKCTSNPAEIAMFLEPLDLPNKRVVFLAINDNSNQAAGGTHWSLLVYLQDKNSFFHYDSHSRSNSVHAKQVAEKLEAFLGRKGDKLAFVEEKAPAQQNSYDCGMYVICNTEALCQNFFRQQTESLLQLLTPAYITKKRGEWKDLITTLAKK
SENP8 block-2: SENP8 protease inhibition; inhibition, % at 10 µM; AID 2540; actives 1.2% (n = 330,000); purified SENP8, Z-RLRGG-aminoluciferin cleavage, luminescence; in the data active means inhibition above about 50%
SENP7 inh: SENP7 protease inhibition; Q9BQF6; recombinant SENP7, Z-RLRGG-aminoluciferin luminescence, 40 min; inhibition, % at 5 µM; actives 1.5% (n = 330,000); AID 434973;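 active means inhibition above about 50% at the single test dose, limit read from the data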;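 further: plate controls were DMSO with enzyme for no effect and no enzyme buffer wells for full effect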
Platelet DG rel: modulates dense granule release in human platelets; AID 1663; inhibition, %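 (compounds screened at 7.5 µM in platelet-rich plasma)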; actives 0.22% (n = 300,000); human platelet-rich plasma, SFLLRN dense granule ATP release, luminescence;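 active means mean replicate score, as percent of positive control, at or above 50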
SENP8 conf: human SENP8 inhibition, confirmed; shares compounds with SENP7 inh; Recombinant SENP8, Z-RLRGG-aminoluciferin luminescence, 60 min; inhibition, % at 12.5 µM; actives 40% (n = 6,200);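 active means mean inhibition across replicates above about 50%, limit read from the data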
SENP6 confirm: human SENP6 inhibition, confirmed. shares compounds with SENP7 inh. recombinant SENP6, Z-RLRGG-aminoluciferin luminescence. inhibition, % at 12.5 µM. actives 58% (n = 6,200)
SENP7 confirm: human SENP7 inhibition, confirmed. shares compounds with SENP7 inh. recombinant SENP7, Z-RLRGG-aminoluciferin luminescence, 40 min. inhibition, % at 12.5 µM. actives 69% (n = 6,200). AID 488917
Casp3 SENP sel: inhibits human caspase-3 in SENP selectivity test; purified caspase-3, Z-DEVD-aminoluciferin luminescence, 60 min; actives 60% (n = 6,200); inhibition, % at 12.5 µM; AID 488918; shares compounds with SENP7 inh;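 active means mean inhibition above about 50%, limit read from the data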;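 further: plate controls were enzyme with DMSO for no effect and wells without caspase-3 for full effect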
Target sequence (P42574 28-227 limits assumed): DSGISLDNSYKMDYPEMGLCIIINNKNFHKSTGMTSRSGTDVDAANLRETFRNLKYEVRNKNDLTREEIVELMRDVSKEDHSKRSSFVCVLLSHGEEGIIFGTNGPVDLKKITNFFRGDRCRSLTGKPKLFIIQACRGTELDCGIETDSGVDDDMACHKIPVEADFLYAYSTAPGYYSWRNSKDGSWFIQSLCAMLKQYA
Luc interf: interferes with luciferase luminescence in SENP counter-screen; Pre-incubated SENP8/Z-RLRGG-aminoluciferin, luciferase luminescence interference; inhibition, % at 12.5 µM; actives 39% (n = 6,200); shares compounds with SENP7 inh;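 active means mean inhibition above about 50% when retested at one dose, limit read from the data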;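 further: plate controls were DMSO wells with completed reaction for no effect and substrate without enzyme for full effect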
Active calls of the source: *; ! = a repeat was not active. An excerpt weighted towards active compounds, which were near 2.6% of everything screened.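 How the source made its calls, unless noted: active means mean inhibition above about 50% in the one-dose retest (limit read from the data); inactive means the rest.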

Screening c1cnc(Sc2ccc3nnnn3n2)nc1 returned SENP6 block 15.9, SENP1 inh -1.1, SENP8 block-1 16.0, SENP8 block-2 -9.6, SENP7 inh -2.8 and Platelet DG rel 6.6.
CN(c1ccc(C(=O)Nc2ccc3c(c2)OCO3)cc1)S(C)(=O)=O was read as SENP6 block 81.6*, SENP1 inh 3.0, SENP8 block-1 29.2, SENP8 block-2 54.6*, SENP7 inh 78.9*, Platelet DG rel 83.1*, SENP8 conf 42.1, SENP6 confirm 41.5, SENP7 confirm 74.1*, Casp3 SENP sel 73.4* and Luc interf 48.5.
`COc1ccccc1N=c1oc2cc(O)ccc2cc1C(N)=O` gave SENP6 block 91.3*, SENP1 inh -23.0, SENP8 block-1 -285.3, SENP8 block-2 49.9, SENP7 inh -0.1, Platelet DG rel 57.0*, SENP8 conf 99.2*, SENP6 confirm 99.8*, SENP7 confirm 100.9*, Casp3 SENP sel 98.9* and Luc interf 91.8*.
Screening Cc1cc(C(=O)Nc2ccc(Br)cn2)sc1C returned SENP6 block 84.3*, SENP1 inh 0.4, SENP8 block-1 -2.1, SENP8 block-2 84.2*, SENP7 inh 87.2*, SENP8 conf 80.8*, SENP6 confirm 86.9*, SENP7 confirm 97.4*, Casp3 SENP sel 78.5* and Luc interf 64.0*.
`O=C(Nc1ccc2c(c1)CCC2)c1ccccc1` gave SENP6 block 84.3*, SENP1 inh 2.0, SENP8 block-1 4.2, SENP8 block-2 82.0*, SENP7 inh 88.0*, Platelet DG rel -5.0, SENP8 conf 90.0*, SENP6 confirm 88.8*, SENP7 confirm 98.1*, Casp3 SENP sel 87.8* and Luc interf 86.9*.
Screening O=C(NCCC1=CCCCC1)C1CC(=O)N(Cc2ccccc2)C1 (stereo not drawn) returned SENP6 block -13.3, SENP1 inh -3.4, SENP8 block-1 4.3, SENP8 block-2 1.5, SENP7 inh -7.2 and Platelet DG rel 0.9.
OC(CN(Cc1ccccc1)Cc1ccccc1)c1ccccc1 (stereo not drawn) was read as SENP1 inh 2.3 and SENP8 block-1 12.5.
Screening CN1C(=S)SC(N(O)C(=O)Nc2ccccc2)C1(C)C (stereo not drawn) returned SENP6 block 7.6, SENP1 inh 1.1, SENP8 block-1 16.6, SENP8 block-2 5.0, SENP7 inh 4.3 and Platelet DG rel 7.0.
Screening CCOc1ccccc1C(=O)Nc1nnc(SCC(=O)N2CCCC2)s1 returned SENP1 inh -1.7 and SENP8 block-1 -96.2.
For Cc1ccccc1C(=O)Nc1scc(-c2ccc(Br)cc2)c1C(=O)O the results were SENP6 block 86.3*, SENP1 inh 0.9, SENP8 block-1 -46.9, SENP8 block-2 75.0*, SENP7 inh 1.4, Platelet DG rel -26.2, SENP8 conf 2.2, SENP6 confirm 53.1*, SENP7 confirm 11.6, Casp3 SENP sel 52.3* and Luc interf 4.3.
For CCc1ccc(S(=O)(=O)/N=C2/C=C(Sc3ncn[nH]3)C(=O)c3ccccc32)cc1 the results were SENP1 inh 6.3 and SENP8 block-1 -64.7.
Cc1nc(C(F)(F)F)ccc1C(=O)N1CCC1(C)C(=O)NS(=O)(=O)c1ccc(C(C)(C)C)cc1 (stereo not drawn) was read as SENP1 inh 2.4 and SENP8 block-1 3.2.
For COc1ccc(C(=O)c2ccc(OC)c(Br)c2)cc1Br the results were SENP6 block 98.0*, SENP1 inh -0.3, SENP8 block-1 11.9, SENP8 block-2 -2.2, SENP7 inh 10.0, Platelet DG rel -4.4, SENP8 conf 10.9, SENP6 confirm 7.4, SENP7 confirm 8.7, Casp3 SENP sel 3.2 and Luc interf 4.3.
`Cc1ccc(NC(=S)Nc2cccc3cnccc23)cc1` gave SENP6 block 92.0*, SENP1 inh -5.3, SENP8 block-1 -110.1, SENP8 block-2 86.8*, SENP7 inh 70.1*, Platelet DG rel -1.9, SENP8 conf -3.1, SENP6 confirm 24.6, SENP7 confirm 4.1, Casp3 SENP sel 7.0 and Luc interf 8.9.
Screening O=C1C=C(N2CCCCCC2)C(=O)N1c1ccc(Cl)cc1 returned SENP1 inh 17.3, SENP8 block-1 12.4 and Platelet DG rel -0.2.
Screening CCN(CC)CCN1C(=O)Cn2c(C)c(C)c3cccc1c32 returned SENP6 block -13.9, SENP1 inh 4.5, SENP8 block-1 20.1, SENP8 block-2 -8.4, SENP7 inh 58.2*!, Platelet DG rel -3.9, SENP8 conf -4.6, SENP6 confirm 2.8, SENP7 confirm 0.0, Casp3 SENP sel -0.5 and Luc interf 0.4.
Screening CSCCC(NS(=O)(=O)c1cccc(C(F)(F)F)c1)C(=O)N(C)CCOc1ccc(Cl)cc1 (stereo not drawn) returned SENP6 block -19.2, SENP1 inh -4.1, SENP8 block-1 1.9, SENP8 block-2 -5.2, SENP7 inh -6.9 and Platelet DG rel 17.0.
Cc1[nH]n(-c2ccccc2)c(=O)c1N=Nc1cccc(C(=O)O)c1 was read as SENP6 block 56.5*, SENP1 inh 2.9, SENP8 block-1 49.4*, SENP8 block-2 -9.1, SENP7 inh 0.2, Platelet DG rel -12.4, SENP8 conf 29.6, SENP6 confirm 21.9, SENP7 confirm 58.7*, Casp3 SENP sel 5.4 and Luc interf 27.9.
For Cc1c(C(=O)Nc2ccccc2)cnn1-c1ccccc1 the results were SENP6 block 24.8, SENP1 inh 1.3, SENP8 block-1 25.2, SENP8 block-2 20.8, SENP7 inh 26.0 and Platelet DG rel 5.1.

Screens deposited in PubChem by several laboratories.
